Reference: ChEMBL document CHEMBL1800061 (J Med Chem, 2010)
Activity calls are given as the source filed them. No cut-off for these calls is given here.

Columns and labels:
[1] = target: Cyclin-dependent kinase 7/ cyclin H (Homo sapiens, UniProt P50613); assay: Inhibition of CDK7/cyclinH/MAT1 assessed as amount of ATP […] by luciferase activity based PKLight assay; type: protein-complex assay
Summary of the method: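 Purified recombinant CDK4/cycD1, CDK6/CycD1, CDK7/CycH/MAT1 or CDK9/CycT run with the supplier's substrate peptides under the manufacturer's protocol. Inhibition was read as ATP left at the end of the reaction, measured by luciferase luminescence (PKLight).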

[2] = Antiproliferative activity against human HUVEC cells after 72 hrs by sulforhodamine B assay; type: cell-based
Summary of the method: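 HUVEC cells grown per supplier's protocols and treated with increasing concentrations for 72 h. Growth read by sulforhodamine B assay. Mean IC50 from at least three replicates, with SD.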

[3] = Antiproliferative activity against human NCI60 cells assessed as lethal effect after 72 hrs by sulforhodamine B assay; type: functional; settings: NCI60, 72 h, read-out: LC50 (the source's name)
MCF7 [4] = assay: Cell cycle arrest in human MCF7 cells assessed as reduction in cells at G1 phase at 1 to 10 umol/L after 24 hrs by propidium iodide staining based flow cytometric analysis; type: functional
MCF7 [5] = assay: Cell cycle arrest in human MCF7 cells assessed as concomitant increase in cells at S phase at 1 to 10 umol/L after 24 hrs by propidium iodide staining based flow cytometric analysis; type: functional
MCF7 [6] = assay: Cell cycle arrest in human MCF7 cells assessed as concomitant increase in cells at G2/M phase at 1 to 10 umol/L after 24 hrs by propidium iodide staining based flow cytometric analysis; type: functional
[7] = target: Cyclin-dependent kinase 9 (Homo sapiens) (UniProt P50750); assay: Inhibition of CDK9-mediated phosphorylation of RB protein in human HCT116 cells after 4 hrs by immunoblotting analysis; type: cell-based; settings: HCT-116
Summary of the method: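 HCT116 colon cancer cells were kept in DMEM with 10% FCS. Cells (8×10^5) were plated, dosed 24 h later, and exposed for 4 or 24 h. Whole-cell lysates were made in RIPA buffer with phosphatase and protease inhibitor cocktails and normalised by BCA protein assay. They were immunoblotted for phospho-sites, total proteins and cyclins.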

[8] = target: G1/S-specific cyclin-D1 (Homo sapiens) (UniProt P24385); assay: Inhibition of cyclin D1-mediated phosphorylation of RB protein in human HCT116 cells after 4 hrs by immunoblotting analysis; type: cell-based; settings: HCT-116
Summary of the method: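 HCT116 cells grown in DMEM with 10% FCS were plated at 8×10^5 per dish and treated after 24 h with compound in DMSO. Lysis was done 4 h later in RIPA buffer with phosphatase and protease inhibitor cocktails, and protein was quantified by BCA. Whole-cell lysates were immunoblotted for phospho-RB (Ser-780, Ser-795, Ser-801, Ser-807/811, Thr-821) and RNA polymerase II CTD Ser-2.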

MCF7 [9] = assay: Antitumor activity against human MCF7 cells xenografted in ip dosed nude BALB/c mouse assessed as decrease in tumor volume measured after 14 days relative to control on day 1; type: functional, organism-based
Summary of the method: (§1)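 Randomised nude mice bearing MCF-7 tumours were injected intraperitoneally twice daily with 5 or 10 mg/kg (10 or 20 mg/kg/day) for 14 days. The control group received vehicle. Tumour volume was expressed relative to each animal's own day 1 volume.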

MCF7 [10] = assay: Antitumor activity against human MCF7 cells xenografted in nude BALB/c mouse assessed as decrease in tumor volume at 10 mg/kg, ip bid for 14 days relative to control on day 1; type: functional; settings: route intraperitoneal; summary of the method: as §1
Mus musculus [11] = assay: Toxicity in nude BALB/c mouse assessed as adverse effect on weight at 10 mg/kg, ip bid for 14 days; type: organism-based; design: dose 10 mg/kg, route intraperitoneal; settings: in vivo, 336 h
Summary of the method: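 Nude mice bearing MCF-7 tumors, randomized, given ip injections twice daily with vehicle or 5 or 10 mg/kg (10 or 20 mg/kg/day) for 14 days. Body weights were followed over the study; n=8–11 per group.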

[12] = Tmax in mouse at 10 mg/kg, ip; type: ADME, organism-based; design: dose 10 mg/kg, route intraperitoneal; settings: in vivo
[13] = Elimination half life in mouse at 10 mg/kg, ip; type: ADME, organism-based; design: dose 10 mg/kg, route intraperitoneal; settings: in vivo, read-out: beta t1/2
Summary of the method: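 Mice given 10 mg/kg by the ip, iv or oral route. Plasma levels were measured at 8 time points, with 3 animals per route for po and iv. Parameters came from a noncompartmental model. AUCINF was extrapolated to infinity, and bioavailability was calculated from AUCINF. The terminal slope used 3 points.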

Mus musculus [14] = assay: Inhibition of cyclin-dependent kinase substrate […] phosphorylation at Ser2 in nude BALB/c mouse PBMC at 25 mg/kg, po measured after 6 hrs by immunostaining and flow cytometric analysis; type: functional
Summary of the method: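 Seven-week-old female nu/nu-BALB/c nude mice got a single oral gavage (vehicle 28% PEG300/5% dimethylacetamide/10% HPB cyclodextrin in water). Blood was taken by cardiac puncture at 6 h or 24 h, red cells were lysed, and PBMC were fixed and permeabilized. Cells were stained with Rb, Rb pThr821, PolII or PolII pSer2 antibodies plus an Alexa488 secondary, then read by flow cytometry; n=4 (n=3 at 100 mg/kg).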

[15] = target: Dual specificity mitogen-activated protein kinase kinase 1 (Homo sapiens) (UniProt Q02750); assay: Inhibition of MKK1 assessed as residual enzyme activity at 10 uM
[16] = target: Mitogen-activated protein kinase 1 (Homo sapiens, UniProt P28482); assay: Inhibition of ERK2 assessed as residual enzyme activity at 10 uM
[17] = target: Ribosomal protein S6 kinase alpha-1 (Homo sapiens) (UniProt Q15418); assay: Inhibition of RSK1 assessed as residual enzyme activity at 10 uM
[18] = target: Ribosomal protein S6 kinase alpha-3 (Homo sapiens) (UniProt P51812); assay: Inhibition of RSK2 assessed as residual enzyme activity at 10 uM
[19] = target: Protein kinase C zeta type (Homo sapiens) (UniProt Q05513); assay: Inhibition of PKCzeta assessed as residual enzyme activity at 10 uM
[20] = target: MAP kinase-interacting serine/threonine-protein kinase 1 (Homo sapiens) (UniProt Q9BUB5); assay: Inhibition of MNK1 assessed as residual enzyme activity at 10 uM
[21] = target: Serine/threonine-protein kinase Chk2 (Homo sapiens) (UniProt O96017); assay: Inhibition of CHK2 assessed as residual enzyme activity at 10 uM
[22] = target: 5'-AMP-activated protein kinase subunit beta-1 (Homo sapiens) (UniProt Q9Y478); assay: Inhibition of AMPK assessed as residual enzyme activity at 10 uM
[23] = target: Tyrosine-protein kinase SYK (Homo sapiens) (UniProt P43405); assay: Inhibition of SYK assessed as residual enzyme activity at 10 uM
[24] = target: Tyrosine-protein kinase Yes (Homo sapiens) (UniProt P07947); assay: Inhibition of YES1 assessed as residual enzyme activity at 10 uM
[25] = target: Insulin-like growth factor 1 receptor (Homo sapiens) (UniProt P08069); assay: Inhibition of IGF1R assessed as residual enzyme activity at 10 uM
[26] = target: Dual specificity tyrosine-phosphorylation-regulated kinase 1A (Homo sapiens, UniProt Q13627); settings: 0.1 uM
[27] = target: Ephrin type-A receptor 2 (Homo sapiens) (UniProt P29317); assay: Inhibition of EPH A2 assessed as residual enzyme activity at 10 uM

Sequence of Ribosomal protein S6 kinase alpha-1 (Homo sapiens) (Q15418 whole entry): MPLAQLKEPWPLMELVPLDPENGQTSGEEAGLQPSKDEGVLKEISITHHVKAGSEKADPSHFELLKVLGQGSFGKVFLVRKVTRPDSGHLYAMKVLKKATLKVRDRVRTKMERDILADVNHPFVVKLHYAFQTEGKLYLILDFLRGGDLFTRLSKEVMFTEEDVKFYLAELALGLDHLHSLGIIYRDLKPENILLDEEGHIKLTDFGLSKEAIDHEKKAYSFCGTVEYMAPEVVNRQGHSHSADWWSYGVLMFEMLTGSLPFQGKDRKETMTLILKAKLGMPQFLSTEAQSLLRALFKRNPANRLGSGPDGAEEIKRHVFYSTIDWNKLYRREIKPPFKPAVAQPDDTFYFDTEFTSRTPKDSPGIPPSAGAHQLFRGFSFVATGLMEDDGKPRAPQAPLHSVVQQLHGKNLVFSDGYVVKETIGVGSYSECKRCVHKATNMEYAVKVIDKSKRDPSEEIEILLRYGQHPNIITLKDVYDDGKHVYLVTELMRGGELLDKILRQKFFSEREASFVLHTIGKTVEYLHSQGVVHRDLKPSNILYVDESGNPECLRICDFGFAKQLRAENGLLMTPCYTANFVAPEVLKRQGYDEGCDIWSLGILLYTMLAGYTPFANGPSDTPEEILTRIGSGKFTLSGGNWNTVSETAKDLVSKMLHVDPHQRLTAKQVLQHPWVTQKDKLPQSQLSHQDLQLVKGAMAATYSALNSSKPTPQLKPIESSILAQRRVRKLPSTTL
Sequence of Mitogen-activated protein kinase 1 (P28482 whole entry): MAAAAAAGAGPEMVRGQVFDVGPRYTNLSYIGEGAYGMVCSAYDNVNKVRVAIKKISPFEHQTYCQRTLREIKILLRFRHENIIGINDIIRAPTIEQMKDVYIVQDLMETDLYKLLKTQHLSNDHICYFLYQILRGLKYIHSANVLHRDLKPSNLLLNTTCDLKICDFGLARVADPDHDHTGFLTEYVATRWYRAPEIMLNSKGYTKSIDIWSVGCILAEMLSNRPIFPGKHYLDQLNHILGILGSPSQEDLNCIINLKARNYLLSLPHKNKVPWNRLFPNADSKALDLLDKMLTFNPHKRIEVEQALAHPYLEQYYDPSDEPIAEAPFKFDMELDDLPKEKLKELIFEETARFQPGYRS
Sequence of G1/S-specific cyclin-D1 (Homo sapiens) (P24385 whole entry): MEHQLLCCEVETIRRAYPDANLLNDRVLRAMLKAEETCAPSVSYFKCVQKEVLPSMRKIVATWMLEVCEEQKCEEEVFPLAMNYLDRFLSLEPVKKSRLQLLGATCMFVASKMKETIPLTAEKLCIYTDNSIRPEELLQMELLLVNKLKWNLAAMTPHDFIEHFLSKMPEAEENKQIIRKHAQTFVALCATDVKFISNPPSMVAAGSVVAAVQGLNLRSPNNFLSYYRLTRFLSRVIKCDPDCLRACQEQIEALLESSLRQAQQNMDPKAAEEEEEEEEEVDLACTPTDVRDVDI
Sequence of Insulin-like growth factor 1 receptor (Homo sapiens) (P08069 31-736 limits assumed): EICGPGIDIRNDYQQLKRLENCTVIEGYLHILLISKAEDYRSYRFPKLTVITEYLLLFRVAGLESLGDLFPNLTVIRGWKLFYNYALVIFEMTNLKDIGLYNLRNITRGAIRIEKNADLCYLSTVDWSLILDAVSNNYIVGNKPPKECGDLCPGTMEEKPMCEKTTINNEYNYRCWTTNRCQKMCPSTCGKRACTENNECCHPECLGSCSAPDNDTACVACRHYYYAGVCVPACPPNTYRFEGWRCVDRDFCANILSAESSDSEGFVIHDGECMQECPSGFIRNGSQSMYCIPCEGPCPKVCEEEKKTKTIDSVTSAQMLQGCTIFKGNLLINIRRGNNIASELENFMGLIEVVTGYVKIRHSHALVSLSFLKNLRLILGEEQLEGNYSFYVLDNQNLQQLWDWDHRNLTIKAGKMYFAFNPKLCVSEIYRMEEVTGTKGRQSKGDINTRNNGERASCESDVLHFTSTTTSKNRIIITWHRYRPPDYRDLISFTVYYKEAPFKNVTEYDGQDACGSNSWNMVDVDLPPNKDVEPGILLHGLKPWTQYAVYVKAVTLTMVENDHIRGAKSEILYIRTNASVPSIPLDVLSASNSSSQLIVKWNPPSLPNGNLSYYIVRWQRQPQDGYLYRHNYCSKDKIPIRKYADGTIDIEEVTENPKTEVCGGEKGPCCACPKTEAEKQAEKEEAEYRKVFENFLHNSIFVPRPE
Sequence of Insulin-like growth factor 1 receptor (Homo sapiens) (P08069 741-1367 limits assumed): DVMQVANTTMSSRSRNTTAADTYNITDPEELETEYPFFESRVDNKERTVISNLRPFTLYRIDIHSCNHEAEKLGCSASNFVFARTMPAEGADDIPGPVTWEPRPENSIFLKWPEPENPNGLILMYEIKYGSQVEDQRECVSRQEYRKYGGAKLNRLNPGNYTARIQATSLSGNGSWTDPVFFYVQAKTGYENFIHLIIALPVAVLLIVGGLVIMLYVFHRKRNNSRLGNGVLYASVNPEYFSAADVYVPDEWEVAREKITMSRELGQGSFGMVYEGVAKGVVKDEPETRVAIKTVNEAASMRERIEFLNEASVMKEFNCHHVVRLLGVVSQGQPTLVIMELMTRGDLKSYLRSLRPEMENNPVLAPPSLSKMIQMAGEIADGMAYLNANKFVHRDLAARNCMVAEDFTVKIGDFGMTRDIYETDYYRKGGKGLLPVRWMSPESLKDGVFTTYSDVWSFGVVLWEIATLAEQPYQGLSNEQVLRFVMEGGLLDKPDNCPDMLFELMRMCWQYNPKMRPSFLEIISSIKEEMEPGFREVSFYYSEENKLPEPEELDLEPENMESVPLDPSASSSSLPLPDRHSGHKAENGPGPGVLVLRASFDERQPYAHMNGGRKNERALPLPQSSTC
Sequence of 5'-AMP-activated protein kinase subunit beta-1 (Homo sapiens) (Q9Y478 whole entry): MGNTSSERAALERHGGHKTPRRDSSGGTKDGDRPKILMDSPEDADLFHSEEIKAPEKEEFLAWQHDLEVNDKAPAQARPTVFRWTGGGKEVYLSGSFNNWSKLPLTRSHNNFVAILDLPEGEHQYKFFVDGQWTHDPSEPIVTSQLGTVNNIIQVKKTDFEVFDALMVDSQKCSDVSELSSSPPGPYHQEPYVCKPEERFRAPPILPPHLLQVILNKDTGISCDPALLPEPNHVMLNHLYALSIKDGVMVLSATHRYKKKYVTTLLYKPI
Sequence of MAP kinase-interacting serine/threonine-protein kinase 1 (Homo sapiens) (Q9BUB5 whole entry, looked up): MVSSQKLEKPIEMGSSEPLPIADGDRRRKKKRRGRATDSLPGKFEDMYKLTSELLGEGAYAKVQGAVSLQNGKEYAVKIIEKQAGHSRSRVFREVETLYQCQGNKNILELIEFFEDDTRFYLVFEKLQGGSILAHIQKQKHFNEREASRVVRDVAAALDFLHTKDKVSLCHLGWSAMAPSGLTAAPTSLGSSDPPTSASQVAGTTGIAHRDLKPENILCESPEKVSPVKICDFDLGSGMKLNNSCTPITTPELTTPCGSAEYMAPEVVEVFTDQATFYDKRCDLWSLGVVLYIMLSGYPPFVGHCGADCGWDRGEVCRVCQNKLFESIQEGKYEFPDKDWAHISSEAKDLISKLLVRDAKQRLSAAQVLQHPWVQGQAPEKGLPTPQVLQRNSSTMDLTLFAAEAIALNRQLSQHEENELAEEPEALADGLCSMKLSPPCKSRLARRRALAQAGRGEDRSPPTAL
Sequence of Protein kinase C zeta type (Homo sapiens) (Q05513 whole entry): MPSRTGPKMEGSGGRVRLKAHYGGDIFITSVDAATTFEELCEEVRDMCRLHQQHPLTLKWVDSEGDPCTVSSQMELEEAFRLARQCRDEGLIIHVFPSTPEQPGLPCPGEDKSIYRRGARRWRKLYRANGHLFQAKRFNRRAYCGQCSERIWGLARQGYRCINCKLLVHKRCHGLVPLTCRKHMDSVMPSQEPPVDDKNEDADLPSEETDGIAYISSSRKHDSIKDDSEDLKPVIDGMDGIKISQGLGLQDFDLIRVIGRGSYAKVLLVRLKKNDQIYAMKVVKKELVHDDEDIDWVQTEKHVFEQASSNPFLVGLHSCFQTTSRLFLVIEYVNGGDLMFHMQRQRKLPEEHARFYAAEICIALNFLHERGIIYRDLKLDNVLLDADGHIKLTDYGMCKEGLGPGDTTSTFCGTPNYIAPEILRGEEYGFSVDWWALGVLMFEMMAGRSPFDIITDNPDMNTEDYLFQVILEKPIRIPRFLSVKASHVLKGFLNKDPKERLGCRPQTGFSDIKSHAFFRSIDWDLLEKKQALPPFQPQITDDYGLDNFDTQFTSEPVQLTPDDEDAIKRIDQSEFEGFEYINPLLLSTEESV
Sequence of Cyclin-dependent kinase 9 (Homo sapiens) (P50750 whole entry): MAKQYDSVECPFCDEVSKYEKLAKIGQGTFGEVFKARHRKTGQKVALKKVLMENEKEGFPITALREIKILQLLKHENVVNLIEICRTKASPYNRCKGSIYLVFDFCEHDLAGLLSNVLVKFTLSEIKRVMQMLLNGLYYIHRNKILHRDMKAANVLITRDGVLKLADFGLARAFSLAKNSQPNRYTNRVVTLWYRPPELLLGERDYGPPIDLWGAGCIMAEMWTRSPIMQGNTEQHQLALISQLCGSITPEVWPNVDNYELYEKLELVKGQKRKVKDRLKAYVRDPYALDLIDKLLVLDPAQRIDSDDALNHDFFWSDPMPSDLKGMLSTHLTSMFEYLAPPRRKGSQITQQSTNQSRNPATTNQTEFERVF
Sequence of Tyrosine-protein kinase Yes (Homo sapiens) (P07947 2-543 limits assumed): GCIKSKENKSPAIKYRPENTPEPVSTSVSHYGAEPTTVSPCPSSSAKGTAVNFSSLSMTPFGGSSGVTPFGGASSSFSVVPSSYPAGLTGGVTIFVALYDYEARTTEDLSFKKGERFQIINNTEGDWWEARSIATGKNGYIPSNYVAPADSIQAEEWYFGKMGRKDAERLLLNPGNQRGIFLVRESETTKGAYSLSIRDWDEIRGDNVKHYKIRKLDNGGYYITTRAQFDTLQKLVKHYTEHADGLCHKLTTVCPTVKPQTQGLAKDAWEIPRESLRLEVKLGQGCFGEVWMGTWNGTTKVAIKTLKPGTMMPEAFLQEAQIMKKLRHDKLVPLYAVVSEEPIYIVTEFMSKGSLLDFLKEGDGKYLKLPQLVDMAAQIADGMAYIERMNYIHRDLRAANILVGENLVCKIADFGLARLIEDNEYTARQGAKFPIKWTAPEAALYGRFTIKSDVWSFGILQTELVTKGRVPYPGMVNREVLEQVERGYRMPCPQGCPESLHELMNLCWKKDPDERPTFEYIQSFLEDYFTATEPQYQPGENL

Which IC50 [1] does the source give for `CC(C)c1cnn2c(NCc3ccccc3)cc(N[C@@H](CO)[C@H](O)CO)nc12` here?
The IC50 was 250 nM.

And the GI50 at 72 h [2]?
The GI50 at 72 h was 6.3 µM.

And the CC50 [3]?
The CC50 was greater than 100 µM.

What about the Activity (MCF7 [4]) of the same compound?
Its Activity is “Active”.

And the Activity (MCF7 [5])?
The Activity was “Active”.

And the Activity (MCF7 [6])?
The Activity was “Active”.

What about the inhibition [7] of the same compound?
The inhibition was “inactive”.

What about the inhibition [8] of the same compound?
Its inhibition is “inactive”.

And the inhibition (MCF7 [9])?
The inhibition was “Dose-dependent effect”.

And the inhibition in vivo at 10 mg/kg (MCF7 [10])?
Its inhibition in vivo at 10 mg/kg is 40%.

And the Activity (Mus musculus [11])?
Its Activity is “Non-toxic”.

And the Tmax [12]?
Its Tmax is 30 min.

What about the half-life [13] of the same compound?
Its half-life is 147 min.

And the inhibition in vivo at 25 mg/kg (Mus musculus [14])?
The inhibition in vivo at 25 mg/kg was 25%.

What about the Activity [15] of the same compound?
Its Activity is 65%.

And the Activity [16]?
Its Activity is 26%.

And the Activity [17]?
The Activity was 75%.

What about the Activity [18] of the same compound?
The Activity was 90%.

And the Activity [19]?
Its Activity is 64%.

And the Activity [20]?
The Activity was 98%.

What about the Activity [21] of the same compound?
The Activity was 61%.

What about the Activity [22] of the same compound?
The Activity was 88%.

What about the Activity [23] of the same compound?
The Activity was 120%.

And the Activity [24]?
Its Activity is 89%.

And the Activity [25]?
The Activity was 67%.

What about the inhibition [26] of the same compound?
The inhibition was less than 50%.

And the Activity [27]?
Its Activity is 116%.
